From ChEMBL document CHEMBL1122269, “Synthesis and biological evaluation of neutral derivatives of 5-fluoro-2'-deoxyuridine 5'-phosphate” (1983)

Assays:
[1] = system: P388; test: Percentage increase in life span of murine leukemia P388 sensitive to 5-FU, at dose 300 mg/kg; assay type: functional; details: Mus musculus
Outline: (§1)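 P-388 model in male BDF₁ mice, six per group, average weight 23 g: 1×10^6 cells ip on day 0, then compound in 0.9% saline ip daily ×5 from 24 h. Mice were observed up to 60 days. % ILS = (T/C − 1) × 100, using median survival of treated mice versus saline-treated controls.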

[2] = system: P388; test: Average percentage weight change on day 6 in murine leukemia P388 sensitive to 5-FU at dose 500 mg/kg; assay type: functional, Mus musculus
Outline: (§2)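 Male BDF₁ mice, six per group, average weight 23 g, were inoculated ip on day 0 with 1×10^6 P-388 leukemia cells, either 5-FU-sensitive or 5-FU-resistant. Compound in 0.9% saline was given ip once daily for 5 consecutive days, starting 24 h after tumor transplantation. Saline-treated animals served as controls.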

[3] = system: P388; test: Average percentage weight change on day 6 in murine leukemia P388 resistant to 5-FU at dose 108 mg/kg; assay type: functional, Mus musculus; outline: as §2
[4] = system: P388; test: Median survival time (MST) of murine leukemia P388 (1*10e 6 cells) sensitive to 5-FU in mice at dose of 500 mg/kg(ip); assay type: functional, Mus musculus
Outline: (§3)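 Male BDF₁ mice, six per group, average weight 23 g, were inoculated ip with 1×10^6 P-388 cells on day 0. Compound in 0.9% saline was given ip daily for 5 days from 24 h post-implant. Mice were followed for 60 days or until death, and median survival time was recorded. Saline-treated controls numbered 20 mice.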

[5] = system: P388; test: Percentage increase in life span of murine leukemia P388 resistant to 5-FU, at a dose 300 mg/kg; assay type: functional; details: Mus musculus; outline: as §1
[6] = system: P388; test: Average percentage weight change on day 6 in murine leukemia P388 sensitive to 5-FU at dose 108 mg/kg; assay type: functional, Mus musculus; outline: as §2
[7] = system: P388; test: Percentage increase in life span of murine leukemia P388 resistant to 5-FU at dose 180 mg/kg; assay type: functional; details: Mus musculus; outline: as §1
[8] = system: P388; test: Median survival time (MST) of murine leukemia P388 (1*10e 6 cells) resistant to 5-FU in mice at dose of 108 mg/kg(ip); assay type: functional, Mus musculus; outline: as §3
[9] = system: P388; test: Average percentage weight change on day 6 in murine leukemia P388 sensitive to 5-FU at dose 180 mg/kg; assay type: functional, Mus musculus; outline: as §2
[10] = system: P388; test: Average percentage weight change on day 6 in murine leukemia P388 resistant to 5-FU at dose 180 mg/kg; assay type: functional, Mus musculus; outline: as §2
[11] = system: P388; test: Average percentage weight change on day 6 in murine leukemia P388 resistant to 5-FU at dose 500 mg/kg; assay type: functional, Mus musculus; outline: as §2
[12] = system: P388; test: Percentage increase in life span of murine leukemia P388 sensitive to 5-FU at dose 500 mg/kg; assay type: functional; details: Mus musculus; outline: as §1
[13] = system: P388; test: Average percentage weight change on day 6 in murine leukemia P388 resistant to 5-FU at dose 300 mg/Kg; assay type: functional, Mus musculus; outline: as §2
[14] = system: P388; test: Average percentage weight change on day 6 in murine leukemia P388 sensitive to 5-FU at dose 300 mg/kg; assay type: functional, Mus musculus; outline: as §2
[15] = system: P388; test: Median survival time (MST) of murine leukemia P388 (1*10e 6 cells) resistant to 5-FU in mice at dose of 300 mg/kg(ip); assay type: functional, Mus musculus; outline: as §3
[16] = system: P388; test: Percentage increase in life span of murine leukemia P388 sensitive to 5-FU, at dose 108 mg/kg; assay type: functional; details: Mus musculus; outline: as §1
[17] = system: P388; test: Median survival time (MST) of murine leukemia P388 (1*10e 6 cells) resistant to 5-FU in mice at dose of 500 mg/kg(ip); assay type: functional, Mus musculus; outline: as §3
[18] = system: P388; test: Median survival time (MST) of murine leukemia P388 (1*10e 6 cells) sensitive to 5-FU in mice at dose of 180 mg/kg(ip); assay type: functional, Mus musculus; outline: as §3
[19] = system: P388; test: Median survival time (MST) of murine leukemia P388 (1*10e 6 cells) resistant to 5-FU in mice at dose of 180 mg/kg(ip); assay type: functional, Mus musculus; outline: as §3
[20] = system: P388; test: Percentage increase in life span of murine leukemia P388 resistant to 5-FU at dose 500 mg/kg; assay type: functional; details: Mus musculus; outline: as §1
[21] = system: P388; test: Median survival time (MST) of murine leukemia P388 (1*10e 6 cells) sensitive to 5-FU in mice at dose of 108 mg/kg(ip); assay type: functional, Mus musculus; outline: as §3
[22] = system: P388; test: Percentage increase in life span of murine leukemia P388 sensitive to 5-FU, at dose 180 mg/kg; assay type: functional; details: Mus musculus; outline: as §1
[23] = system: P388; test: Percentage increase in life span of murine leukemia P388 resistant to 5-FU at dose 108 mg/kg; assay type: functional; details: Mus musculus; outline: as §1
[24] = system: P388; test: Median survival time (MST) of murine leukemia P388 (1*10e 6 cells) sensitive to 5-FU in mice at dose of 300 mg/kg(ip); assay type: functional, Mus musculus; outline: as §3
[25] = system: P388; test: Average percentage weight change on day 6 in murine leukemia P388 sensitive to 5-FU at a dose of 35 mg/kg; assay type: functional, Mus musculus
Outline: (§4)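 Male BDF₁ mice, six per group, average weight 23 g, were given 1×10^6 P-388 cells ip on day 0. Compound in 0.9% saline was dosed ip once daily for 5 consecutive days, starting 24 h after tumour transplant.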

[26] = system: P388; test: Average percentage weight change on day 6 in murine leukemia P388 sensitive to 5-FU at a dose of 20 mg/kg; assay type: functional, Mus musculus; outline: as §4
[27] = system: P388; test: Median survival time (MST) of murine leukemia P388 (1*10e 6 cells) sensitive to 5-FU in mice, dose of 20 mg/kg(ip); assay type: functional, Mus musculus; outline: as §3
[28] = system: P388; test: Average percentage weight change on day 6 in murine leukemia P388 resistant to 5-FU at a dose of 35 mg/kg; assay type: functional, Mus musculus; outline: as §4
[29] = system: P388; test: Median survival time (MST) of murine leukemia P388 (1*10e 6 cells) resistant to 5-FU in mice, dose of 20 mg/kg (i.p.); assay type: functional, Mus musculus; details: route intraperitoneal; outline: as §3
[30] = system: P388; test: Percentage increase in life span of murine leukemia P388 sensitive to 5-FU, at a dose 35 mg/kg; assay type: functional; details: Mus musculus; outline: as §1
[31] = system: P388; test: Percentage increase in life span of murine leukemia P388 resistant to 5-FU, at a dose 15 mg/kg; assay type: functional; details: Mus musculus; outline: as §1
[32] = system: P388; test: Median survival time (MST) of murine leukemia P388 (1*10e 6 cells) sensitive to 5-FU in mice, dose of 35 mg/kg(ip); assay type: functional, Mus musculus; outline: as §3
[33] = system: P388; test: Average percentage weight change on day 6 in murine leukemia P388 resistant to 5-FU at a dose of 15 mg/kg; assay type: functional, Mus musculus; outline: as §4
[34] = system: P388; test: Percentage increase in life span of murine leukemia P388 resistant to 5-FU, at a dose 35 mg/kg; assay type: functional; details: Mus musculus; outline: as §1
[35] = system: P388; test: Percentage increase in life span of murine leukemia P388 sensitive to 5-FU, at a dose 20 mg/kg; assay type: functional; details: Mus musculus; outline: as §1
[36] = system: P388; test: Median survival time (MST) of murine leukemia P388 (1*10e 6 cells) resistant to 5-FU in […] mice, dose of 35 mg/kg(ip); assay type: functional, Mus musculus; outline: as §3
[37] = system: P388; test: Average percentage weight change on day 6 in murine leukemia P388 resistant to 5-FU at a dose of 20 mg/Kg; assay type: functional, Mus musculus; outline: as §4
[38] = system: P388; test: Median survival time (MST) of murine leukemia P388 (1*10e 6 cells) resistant to 5-FU in mice, dose of 15 mg/kg(ip); assay type: functional, Mus musculus; outline: as §3
[39] = system: P388; test: Percentage increase in life span of murine leukemia P388 resistant to 5-FU, at a dose 20 mg/kg; assay type: functional; details: Mus musculus; outline: as §1

O=c1[nH]c(=O)n([C@H]2C[C@H](O)[C@@H](COP3(=O)OCCCO3)O2)cc1F
ILS at 300 mg/kg [1]: 22%
Weight change [2]: -12.4%
Weight change [3]: 6.3%
MST [4]: 12 days
ILS at 300 mg/kg [5]: 0%
Weight change [6]: 1.7%
ILS at 180 mg/kg [7]: 0%
MST [8]: 10 days
Weight change [9]: 0%
Weight change [10]: 4.1%
Weight change [11]: 0.6%
ILS at 500 mg/kg [12]: 33%
Weight change [13]: 1.2%
Weight change [14]: -8.8%
MST [15]: 10 days
ILS at 108 mg/kg [16]: 11%
MST [17]: 10 days
MST [18]: 10 days
MST [19]: 10 days
ILS at 500 mg/kg [20]: 0%
MST [21]: 10 days
ILS at 180 mg/kg [22]: 11%
ILS at 108 mg/kg [23]: 0%
MST [24]: 11 days

O=c1[nH]cc(F)c(=O)[nH]1 [FLUOROURACIL]
Weight change [25]: -21.8%
Weight change [26]: -16.5%
MST [27]: 19 days
Weight change [28]: -14.2%
MST [29]: 11 days
ILS at 35 mg/kg [30]: -11%
ILS at 15 mg/kg [31]: 10%
MST [32]: 8 days
Weight change [33]: -6.2%
ILS at 35 mg/kg [34]: -10%
ILS at 20 mg/kg [35]: 111%
MST [36]: 9 days
Weight change [37]: -3.9%
MST [38]: 11 days
ILS at 20 mg/kg [39]: 10%
